Test results: PMC6893110 (Molecular imaging and biology, 2020)
pIC50, pKd: −log10 of the molar value. Blank lines part the entries; values can stand above or below the molecule they belong to.

Key:
[1] = Solubility of IPAG in assay media; format: physicochemical; conditions: in both cell media and PBS
[2] = tested on: MCF7 tumor xenografts; experiment: PET imaging of [^124I]IPAG in MCF7 tumor-bearing mice; format: in vivo, athymic nude mice
How it was run: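 Female athymic nude mice (n=5) carried estradiol-supported s.c. MCF7 xenografts on the right forelimb (100–300 mm³). They got 0.1% KI i.p. 1 h before i.v. tracer (200 μCi, 7.4 MBq, in 150 μL 0.5% ethanol/saline). Mice were anaesthetised with 2% isoflurane in air for 15 min and scanned by microPET at serial times up to 144 h post-injection. Images were read visually and tumor maximum pixel values recorded.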

[3] = tested on: MCF-7 tumor xenografts; experiment: In vivo tracer dilution; design: species or system athymic nude mice; conditions: for reduction of [^124I]IPAG tumor uptake: 100-fold excess of IPAG
How it was run: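 MCF7-xenografted athymic nude mice (estradiol-supplemented, 100–300 mm³ tumors) got KI i.p. 1 h before i.v. co-injection. […] Mice were euthanised at 24, 48 or 72 h and organs weighed and gamma-counted. %ID/g was decay- and background-corrected.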

[4] = biological target: S1R; conditions: read-out: Kd for S1R; binding to S1R; no reference given; cited from earlier work
[5] = biological target: S1R (Homo sapiens, UniProt Q99720); format: binding
[6] = tested on: LNCaP tumors; experiment: PET imaging blocking study in LNCaP tumor-bearing mice; format: in vivo, athymic nude mice; conditions: 100-fold excess of cold IPAG co-injected with [^124I]IPAG
How it was run: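 LNCaP cells (5×10^6 in 1:1 Matrigel/medium) were grown s.c. on the hind limb of athymic nude mice for 3–5 weeks. Mice got 0.1% KI i.p. 1 h before i.v. tracer (200 μCi in 150 μL 0.5% ethanol/saline) co-injected with 100-fold excess unlabeled IPAG. Under 2% isoflurane, mice were imaged by microPET at 4, 24 and 72 h. %ID/g came from regions of interest drawn on the PET images.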

[7] = tested on: MCF7 tumors; experiment: Ex vivo biodistribution of [^124I]IPAG in MCF7 tumor-bearing mice; design: species or system athymic nude mice; conditions: n = 5
How it was run: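 Female athymic nude mice (6–8 wk) got s.c. 17β-estradiol pellets (0.75 mg) 72 h before s.c. forelimb implant of 1×10^7 MCF7 cells in 1:1 Matrigel/medium. Tumors were 100–300 mm³. Mice got 0.1% KI i.p. 1 h before i.v. tracer (20–30 μCi in 5% ethanol/0.9% saline) and were euthanised by CO₂ at 4, 24, 48 or 72 h. Organs were weighed and gamma-counted, with background and decay correction. Injected dose was taken from syringe activity before and after injection. Results are %ID/g, mean and SD.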

Chain of S1R (Homo sapiens, UniProt Q99720) (Q99720 whole entry): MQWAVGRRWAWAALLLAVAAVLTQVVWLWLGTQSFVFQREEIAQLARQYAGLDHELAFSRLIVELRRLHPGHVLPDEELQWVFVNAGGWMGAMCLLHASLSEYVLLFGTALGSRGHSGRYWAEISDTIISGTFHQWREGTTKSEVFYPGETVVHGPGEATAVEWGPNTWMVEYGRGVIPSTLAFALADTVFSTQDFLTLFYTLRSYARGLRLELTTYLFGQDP

solubility [1]: poor solubility
clearance time from background organs ([2]; PET imaging, mice): around 24 h
pIC50 [5]: 7.85 to 8.33
inhibitory constants in vitro ([5]; competition against radioiodinated IPAG, sigma-1): nanomolar
SMILES: N=C(Nc1ccc(I)cc1)NC1C2CC3CC(C2)CC1C3 (stereo not shown) [IPAG, 1-(4-iodophenyl)-3-(2-adamantyl)guanidine]
reduction of [^124I]IPAG tumor uptake ([3]; 24 h): 81.14%
reduction of [^124I]IPAG tumor uptake ([3]; 48 h): 88.74%
pKd [4]: 8.05
calculated %ID/g values (PET ROI) versus [^124I]IPAG alone [6]: significantly lower

SMILES: O=C(CCCN1CCC(O)(c2ccc(Cl)cc2)CC1)c1ccc(F)cc1 [haloperidol]
inhibition of [^124I]IPAG uptake in tumor ([3]; 3.5-fold excess of haloperidol i.v. with tracer, 72 h p.i.): about 3 fold

SMILES: N=C(Nc1ccc([124I])cc1)NC1C2CC3CC(C2)CC1C3 (stereo not shown) [[^124I]IPAG, I-124 labeled 1-(4-iodophenyl)-3-(2-adamantyl)guanidine]
uptake at extended time post injection (PET imaging) ([2]; 144 h post injection): ~ 0.17 % ID/g
%ID/g uptake in MCF7 tumors ([7]; 4 h post i.v. injection): 1.53 ± 0.27 %ID/g
%ID/g uptake in MCF7 tumors ([7]; 24 h post i.v. injection): 1.09 ± 0.24 %ID/g
%ID/g uptake in MCF7 tumors ([7]; 48 h post i.v. injection): 0.94 ± 0.23 %ID/g
